In brackets after ≈: the same amount, converted by molar mass.
Tests used:
[1] = Ratio of drug level in brain to blood in rat at 10 mg/kg, po; format: ADME, organism-based; parameters: dose 10 mg/kg, route oral
Procedure, shortened: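 Rats dosed orally at 10 mg/kg (HCl salt); brain and blood drug concentrations measured and expressed as brain/blood ratio.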

[2] = Solubility of the compound at pH 6.8; format: physicochemical; settings: buffer
Procedure, shortened: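 Solubility measured in pH 6.8 buffer containing bile acids; compound tested as free base and as HCl salt.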

[3] = test system: Mus musculus; assay: Neurotoxicity in ddY mouse assessed as motor impairment at 300 mg/kg, po after 1 hr by horizontal rotarod test; format: toxicity, organism-based; parameters: dose 300 mg/kg, route oral; settings: in vivo
[4] = test system: Mus musculus; assay: Neurotoxicity in ddY mouse assessed as motor impairment at 3 to 30 mg/kg, po after 1 hr by horizontal rotarod test; format: toxicity, organism-based; parameters: dose 3-30 mg/kg, route oral; settings: in vivo
[5] = test system: Mus musculus; assay: Neurotoxicity in ddY mouse assessed as reduction in locomotor activity at 3 to 30 mg/kg, po after 1 hr; format: toxicity, organism-based; parameters: dose 3-30 mg/kg, route oral; settings: in vivo
[6] = test system: Rattus norvegicus; assay: Neurotoxicity in Wistar rat assessed as memory impairment at 1 to 30 mg/kg, po after 1 hr by passive avoidance test; format: toxicity, organism-based; parameters: dose 1-30 mg/kg, route oral; settings: in vivo
[7] = test system: Mus musculus; assay: Neurotoxicity in ddY mouse assessed as elongation of hexobarbital-induced sleep at 0.3 to 3 mg/kg, po after 1 hr; format: toxicity, organism-based; parameters: dose 0.3-3 mg/kg, route oral; settings: in vivo
[8] = test system: Mus musculus; assay: Neurotoxicity in ddY mouse assessed as reduction in locomotor activity at 10 to 100 mg/kg, po after 1 hr; format: toxicity, organism-based; parameters: dose 10-100 mg/kg, route oral; settings: in vivo
[9] = test system: Mus musculus; assay: Neurotoxicity in ddY mouse assessed as motor impairment at 10 to 100 mg/kg, po after 1 hr by horizontal rotarod test; format: toxicity, organism-based; parameters: dose 10-100 mg/kg, route oral; settings: in vivo
[10] = test system: Rattus norvegicus; assay: Neurotoxicity in Wistar rat assessed as memory impairment at 3 to 30 mg/kg, po after 1 hr by passive avoidance test; format: toxicity, organism-based; parameters: dose 3-30 mg/kg, route oral; settings: in vivo
[11] = test system: Mus musculus; assay: Neurotoxicity in ddY mouse assessed as elongation of hexobarbital-induced sleep at 300 mg/kg, po after 1 hr relative to diazepam; format: toxicity, organism-based; parameters: dose 300 mg/kg, route oral; settings: in vivo
[12] = biological target: Amine oxidase [flavin-containing] A (Homo sapiens, UniProt P21397); assay: Inhibition of human MAO-A at 10 uM
Sequence of Amine oxidase [flavin-containing] A (P21397 whole entry): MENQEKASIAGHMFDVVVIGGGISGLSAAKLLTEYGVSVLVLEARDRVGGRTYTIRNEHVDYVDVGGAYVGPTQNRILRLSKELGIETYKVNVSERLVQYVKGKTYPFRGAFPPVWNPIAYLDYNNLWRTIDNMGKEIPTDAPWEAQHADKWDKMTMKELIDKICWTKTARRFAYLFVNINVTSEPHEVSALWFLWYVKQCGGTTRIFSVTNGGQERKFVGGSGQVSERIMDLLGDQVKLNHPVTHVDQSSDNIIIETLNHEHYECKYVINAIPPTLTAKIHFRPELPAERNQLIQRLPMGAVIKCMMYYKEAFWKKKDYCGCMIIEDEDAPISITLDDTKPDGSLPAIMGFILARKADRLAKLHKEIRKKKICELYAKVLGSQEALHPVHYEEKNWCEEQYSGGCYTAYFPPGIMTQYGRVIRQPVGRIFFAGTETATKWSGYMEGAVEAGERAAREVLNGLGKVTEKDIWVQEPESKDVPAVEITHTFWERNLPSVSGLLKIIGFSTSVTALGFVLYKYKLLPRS

[13] = Metabolic stability in rat liver S9 fraction assessed as compound remaining at 1 uM after 30 mins in presence of NADPH; format: ADME, subcellular; settings: read-out: Stability
[14] = Metabolic stability in human liver S9 fraction assessed as compound remaining at 1 uM after 30 mins; format: ADME, subcellular; settings: read-out: Stability
[15] = biological target: Translocator protein (Homo sapiens, UniProt P30536); assay: Displacement of [3H]PK11195 from TSPO in human U-87 MG cells after 1 hr by liquid scintillation counting analysis; format: cell-based
Sequence of Translocator protein (Homo sapiens, UniProt P30536) (P30536 whole entry): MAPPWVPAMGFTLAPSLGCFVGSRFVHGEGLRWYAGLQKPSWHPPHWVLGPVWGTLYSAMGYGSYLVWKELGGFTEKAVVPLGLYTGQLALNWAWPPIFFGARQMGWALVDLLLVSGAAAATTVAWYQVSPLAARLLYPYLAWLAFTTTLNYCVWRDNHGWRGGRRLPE

[16] = Displacement of [3H]batrachotoxin from rat brain sodium channel site 2; format: tissue-based
[17] = biological target: Translocator protein (Rattus norvegicus, UniProt P16257); assay: Displacement of [3H]PK11195 from Sprague-Dawley rat kidney TSPO after 1 hr by liquid scintillation counting analysis
Sequence of Translocator protein (Rattus norvegicus, UniProt P16257) (P16257 whole entry, looked up): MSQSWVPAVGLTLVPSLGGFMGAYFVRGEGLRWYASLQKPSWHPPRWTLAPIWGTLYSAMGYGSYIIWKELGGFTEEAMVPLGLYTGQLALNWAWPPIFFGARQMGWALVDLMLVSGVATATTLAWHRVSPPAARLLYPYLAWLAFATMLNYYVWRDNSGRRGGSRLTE

[18] = Solubility of the compound at pH 7.4 by HPLC analysis; format: physicochemical; settings: buffer
Procedure, shortened: (§1)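 Compound (1 mg) shaken in 0.4 mL buffered solution at pH 7.4 or pH 2.5, then centrifuged; dissolved compound in the supernatant quantified by HPLC.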

[19] = Solubility of the compound at pH 2.5 by HPLC analysis; format: physicochemical; settings: buffer; procedure, shortened: as §1

With `CN(C(=O)Cn1c(=O)oc2ccc(-c3ccc(OC(F)(F)F)cc3)cc21)c1cccnc1.Cl` the Kp [1] was 1.3, the solubility [2] was 23 µg/mL and the Activity [3] was “Toxic”.
With `CN1C(=O)CN=C(c2ccccc2)c2cc(Cl)ccc21` [DIAZEPAM] the Activity [4] was “Toxic”, the Activity [5] was “Toxic” and the Activity [6] was “Toxic”. The Activity [7] was “Toxic”.
With `CN(C(=O)Cn1c(=O)oc2ccc(-c3cccnc3)cc21)c1ccc(C(F)(F)F)cc1.Cl` the Activity [8] was “Non-toxic”, the Activity [9] was “Non-toxic” and the Kp [1] was 1.2. For the same compound, the Activity [10] was “Non-toxic” and the Activity [11] was “Non-toxic”.
In the case of `CN(C(=O)Cn1c(=O)oc2ccc(-c3cccnc3)cc21)c1ccc(C(F)(F)F)cc1`, the “inhibition (INH)” value [12] is reported as “Not Active”, the remaining at 0.5 h, 1 µM [13] is reported as 38% and the remaining at 0.5 h, 1 µM [14] is reported as 84%. The Ki [15] was 8 nM, the IC50 [16] was > 10000 nM and the Ki [17] was 8.6 nM. It also gave a solubility [18] of 1 µg/mL (≈ 2.34 µM) and a solubility [19] of 420 µg/mL (≈ 983 µM).

From ChEMBL document CHEMBL2440065, “Identification of a novel benzoxazolone derivative as a selective, orally active 18 kDa translocator protein (TSPO) ligand” (J Med Chem, 2013)
